Only some compounds are listed: those with a hit (about 2.7% of all), similar ones and a draw of the others.
MC4R ag barr – agonists of human melanocortin 4 receptor (MC4R) beta-arrestin. P32245. AID 540308. actives 0.98% (n = 360,000). activation, % at 8.9 µM. U2OS MC4R beta-arrestin complementation, luminescence; percent of melanotan II response, DMSO zero;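 active = activation above a per-plate cutoff, the mean activation of sample wells on that plate plus 3 SD, cut at about 8% in these data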
PG9 Ab binder – PG9 antibody binding by small molecule. TR-FRET gp120-PG9 antibody binding. inhibition, % at 6.7 µM. actives 0.43% (n = 360,000); in the data active = inhibition above about 8.5%
Rev-erbA mod – Rev-erb alpha (human) modulation; P20393; Rev-erbα–FITC-DNA binding, fluorescence polarization, 90 min; activity, % at 10 µM; actives 0.79% (n = 370,000); AID 1259318;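 active = activity above about 14%, limit read from the data; passing the limit was not always enough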
NR2E3 ag-1 – NR2E3 (human) agonism | Q9Y5X4 | GST-NR2E3/biotin-RetCOR TR-FRET, 1536-well | inhibition of corepressor binding, % at 4.78 µM | actives 0.12% (n = 320,000);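 active = percent inhibition above the cutoff of mean plus 3 SD of all tested compounds, set per screening campaign, cut at about 20% in these data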
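Test system: GST-NR2E3 and biotin-RetCOR proteins | Quantity: 1.35 nM GST-tagged NR2E3 final | Medium: Tris pH 7.5 | Also added: 7 nM biotin-RetCOR | Dosing: Compound at 4.8 µM, single dose | Timing: 5 h at 4 °C | Detection: Time-resolved FRET | Read-out basis: Percent inhibition | Benchmarks: Biotin wells as high control, 0.6% DMSO wells as low control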
MC4R antag cAMP – blocks human MC4R cAMP signaling | P32245 | MC4R-expressing cells, MTII-stimulated cAMP, LANCE TR-FRET | inhibition, % at 6.5 µM | actives 0.48% (n = 360,000);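 active = inhibition above its plate's cutoff, the mean of tested wells on that plate plus 3 SD, cut at about 29% in these data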
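System – human MC4R-expressing U2OS cells · Also added – Melanotan II · Dosing – one concentration, 6.5 µM nominal · Timing – 30-min compound, 1-h challenge, 1-h detection, room temperature · Measured by – Eu-cAMP/anti-cAMP TR-FRET, emission 671 nm · Replicates – singlicate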
NR2E3 ag-2 – human photoreceptor-specific nuclear receptor agonism; Q9Y5X4; CHO-S Gal4-NCOR/VP16-NR2E3 two-hybrid, luciferase; inhibition of corepressor binding, % at 3.98 µM; actives 0.35% (n = 360,000); AID 602229;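 active = inhibition above the mean of all tested compounds plus 3 SD, cut at about 70% in these data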;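 note: higher means lower luciferase signal from less NR2E3 corepressor binding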
NR2E3 ag confirm – confirmation of human NR2E3 nuclear receptor agonists; shares compounds with NR2E3 ag-1; cell-free NR2E3 corepressor release, TR-FRET, 5 h; activation (reported as inhibition), % at 3.98 µM; actives 39% (n = 360); in the data active = activation above about 20%
PPARg-NCOR2 ag – releases PPARgamma from NCOR2 in NR2E3 counter-screen | shares compounds with NR2E3 ag-1 | TR-FRET PPARg-NCOR2 coregulator interaction, biochemical | inhibition, % at 3.98 µM | actives 45% (n = 360); in the data active = inhibition above about 20%
A number is an active result; 0 = inactive; - = no result given.

SMILES	MC4R ag barr	PG9 Ab binder	Rev-erbA mod	NR2E3 ag-1	MC4R antag cAMP	NR2E3 ag-2	NR2E3 ag confirm	PPARg-NCOR2 ag
CC1Cc2cc(/C(O)=C3/C(=O)C(=O)N(Cc4ccco4)C3c3cccs3)ccc2O1 (centres undefined)	0	0	0	22.3	0	0	0	0
CCN(CC(=O)NC(C)(C)C)Cc1nc2c(Br)cc(Br)cc2c(=O)[nH]1	0	0	0	21.6	0	0	33.0	29.1
N#CC1=C(N)SC(N)=C(C#N)C1c1c(Cl)cccc1Cl	0	0	0	40	0	0	0	26
N#Cc1c(NC(=O)c2ccc(Br)o2)n(-c2ccccc2)c2nc3ccccc3nc12	0	0	0	24.1	0	0	37.8	53.9
COC(=O)c1ccc(C2C(C(=O)c3cc4ccccc4o3)=C(O)C(=O)N2c2cc(C)on2)cc1 (centres undefined)	0	0	0	23.2	0	0	32.5	27.1
COC(=O)CCC(NC(=O)c1cc(-c2ccc3c(c2)OCCO3)oc1C)C(=O)OC (centres undefined)	0	0	0	0	0	0	-	-
S=C(c1ccc(-c2cccc(Cl)c2)o1)N1CCCCC1	0	0	0	30	0	0	0	0
Cc1ccc(S(=O)(=O)n2nnc3ccccc32)c(C)c1C	0	0	0	0	0	0	-	-
COc1ccc(C(CNC(=O)COc2cccc(C)c2)N2CCCC2)cc1 (centres undefined)	0	0	0	0	0	0	-	-
Cc1ccc(C2C(C#N)=C(N)SC(N)=C2C#N)o1	-	-	-	32	-	-	24	35
Cc1cc(NC2C3CC4CC(C3)CC2C4)n2ncnc2n1 (centres undefined)	0	0	0	0	0	0	-	-
COc1cccc(-c2cc(C(=O)N3CCCCC3C)no2)c1 (centres undefined)	0	0	0	0	0	0	-	-
COC(=O)c1cc2sc(Cl)cc2n1Cc1nc(-c2ccccc2)oc1C	0	0	0	25.4	0	0	0	0
CCCCNc1nc(-c2ccccc2)nc(-n2ccnc2)n1	0	0	0	0	0	0	-	-
O=C(O[C@@H]1OC2COC(=O)c3cc(O)c(O)c(O)c3-c3c(cc(O)c(O)c3O)C(=O)O[C@@H]([C@H]1O)[C@@H]2O)c1cc(O)c(O)c(O)c1	0	-	-	24.2	0	0	0	0
CCCCc1nnc(NC(=O)CSc2nc(O)c(Cc3ccccc3)c(=O)[nH]2)s1	0	0	0	25.9	0	0	0	0
O=C1CCCC(=O)C1C(c1ccc(Cl)cc1)C1C(=O)CCCC1=O	0	0	0	0	0	0	-	-
O=C(N/N=C/c1cn[nH]c1-c1ccc(Cl)cc1)c1ccc([N+](=O)[O-])cc1	0	0	0	0	0	0	-	-
CCOC(=O)Cc1csc(-n2sc3ccccc3c2=O)n1	0	0	0	32.0	0	0	0	22.1
O=C(C1=C(O)C(=O)N(CCCn2ccnc2)C1c1ccccc1)c1ccco1 (centres undefined)	0	-	-	32	0	0	0	0
COCC(=O)Nc1ccccc1Br	0	0	0	0	0	0	-	-
CCCCC1=CC2=C(c3ccco3)C(=O)C(C)(OC(=O)c3ccc(OC)cc3)C(=O)C2=CN1C1CCCC1 (centres undefined)	-	-	-	47	-	-	0	0
c1ccc(-n2ncc3c2ncn2nc(-c4ccco4)nc32)cc1	0	0	0	47.8	0	0	0	58.9
CC(C)n1c2ccccc2c2nnc(SCC(=O)Nc3ccccc3C(=O)O)nc21	0	0	0	26	0	0	0	0
COCCNC(=O)c1cc(-c2ccccn2)nc2ccc(S(=O)(=O)N3CCC(C)CC3)cc12	0	0	0	20.4	0	0	0	0
SMILES	MC4R ag barr	PG9 Ab binder	Rev-erbA mod	NR2E3 ag-1	MC4R antag cAMP	NR2E3 ag-2	NR2E3 ag confirm	PPARg-NCOR2 ag
NC(=O)c1cc[n+](CC2=C(C(=O)O)N3C(=O)[C@@H](NC(=O)C(c4ccccc4)S(=O)(=O)[O-])[C@H]3SC2)cc1 (some centres undefined)	0	-	-	23.3	0	0	0	0
Cn1nc(C(=O)NC2CCCN(Cc3ccccc3F)C2)c2ccccc2c1=O (centres undefined)	0	0	0	0	0	0	-	-
CCCCNC(=O)c1cccnc1SCC(=O)Nc1ccccc1OC	0	0	0	0	0	0	-	-
COc1cc2oc(=O)c(Br)c(C)c2c(OC)c1OC	0	0	0	20	0	0	0	0
Cc1ccc(-c2nc3c(c(=O)[nH]c(=O)n3Cc3ccccc3)n2Cc2ccccc2)o1	0	0	0	-	0	0	-	-
COC(=O)c1sc2ncccc2c1OCc1cccc(Cl)c1	0	0	0	0	0	0	-	-
CCCCN1C(=O)NC2NC(=O)NC21 (centres undefined)	0	0	0	37	0	0	0	0
CCOc1nc(Nc2cc(Cl)ccc2OC)nc(OCC)n1	0	0	0	0	0	0	-	-
CCN(CC)CCOC(=O)/C=C/c1ccccc1	0	0	0	0	0	0	-	-
N#CC(=Cc1ccc(O)cc1)C(N)=C(C#N)C#N	0	0	0	23	0	0	0	0
COc1ccccc1C(=O)Nc1ccc2c(c1)CCCN2C(=O)c1cccs1	0	0	0	0	0	0	-	-
COC(=O)Sc1nnc(-c2ccc(Br)cc2)o1	-	-	-	27	-	-	22	35
Cc1ccc2c(c1)c1c(n2CC(O)CNC(CO)(CO)CO)CCCC1 (centres undefined)	0	0	0	0	0	0	-	-
O=C(c1cc(-c2ccc(O)cc2)on1)N1CCN(c2ccccc2)CC1	0	0	0	0	0	0	-	-
CCCCC1=CC2=C(c3ccco3)C(=O)C(C)(OC(=O)c3ccc(OC)cc3)C(=O)C2=CN1c1ccc(OC)cc1 (centres undefined)	0	11	0	34	0	0	0	0
O=C1CCCN1CC(O)CS(=O)(=O)Cc1ccc(Cl)c(Cl)c1 (centres undefined)	0	0	0	0	0	0	-	-
O=C(c1cc(COc2cccc(C(F)(F)F)c2)on1)N1CCCC1	0	0	0	-	0	0	-	-
COC(=O)CN(c1ccc2c(c1)OCO2)S(C)(=O)=O	0	0	0	0	0	0	-	-
COc1ccccc1OCCn1cc(/C=C(\C#N)C(=O)NCc2ccco2)c2ccccc21	0	0	0	0	0	0	-	-
CCCCNC(=O)O[C@@H]1C[C@H]2CCCC(=O)N3CC[C@@H](C1)[C@@H]23	0	0	0	0	0	0	-	-
Cc1c(Cl)cccc1NC(=O)Cn1nnc(C(=O)NCc2cccs2)c1N	0	0	0	0	0	0	-	-
COCCn1c(N)c(C(=O)NCC2CCCO2)c2nc3ccccc3nc21 (centres undefined)	0	0	0	36	0	0	0	0
Cc1c(N2C(=O)c3ccc4c5c(ccc(c35)C2=O)CC4)c(=O)n(-c2ccccc2)n1C	0	-	-	21	0	0	26	0
C=CCc1c(C)nc(SC)nc1Nc1ccc(C)cc1	0	0	0	25	0	0	0	0
